# HEK293 NFkB inh = lowers PMA/ionomycin-induced NF-kB signal in HEK293 cells. HEK-293 NF-kB luciferase reporter, luminescence. 0.21% of 62,000 active. inhibition, % at 3 µM;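 active = inhibition above the mean of all tested compounds plus 3 SD, cut at about 40% in these data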;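 note: 0% = stimulated DMSO wells and 100% = 10 µM reference inhibitor 5653914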
#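 Material: HEK-293 cells with stable firefly luciferase reporter driven by four HIV NF-kB elements / Also added: PMA plus ionomycin mix as NF-kB-activating stimulus / Compound dosing: 3 µM once, 0.30% DMSO / Times: 1 h pretreatment, 16 h stimulation, 37 °C / Signal: luminescence / Evaluation: per-plate % inhibition versus controls / Benchmarks: DMSO and 10 µM reference inhibitor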
# RORA act = activates the human nuclear receptor RORA; CHO-K1 Gal4-RORA LBD luciferase reporter, luminescence; percent increase over mock-subtracted basal signal; 1.5% of 65,000 active; P35398; activation, % at 10 µM;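 active = activation above the mean of all tested compounds plus 3 SD, cut at about 49% in these data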;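 note: 0% = DMSO-treated RORA cells and 100% = added signal equal to DMSO minus mock-transfected cells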
# MT1-MMP txn act = MT1-MMP promoter transcription activation. HT1080 MT1-MMP promoter luciferase reporter, luminescence, overnight; stronger effect = higher value. activation factor at 10 µM. 0.16% of 86,000 active. AID 750;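 active = activation factor of at least 2 for MT1-MMP transcription at 10 µM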
# SF-1 act = SF-1 (human) activation; CHO-K1 Gal4-SF-1 LBD luciferase reporter; % increase over DMSO SF-1-specific signal; activation, % at 10 µM; 1.9% of 65,000 active;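 active = activation above the mean activation of all tested compounds plus 3 SD, cut at about 50% in these data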
# Target sequence (Q13285 whole entry, looked up, the tested form may be a part): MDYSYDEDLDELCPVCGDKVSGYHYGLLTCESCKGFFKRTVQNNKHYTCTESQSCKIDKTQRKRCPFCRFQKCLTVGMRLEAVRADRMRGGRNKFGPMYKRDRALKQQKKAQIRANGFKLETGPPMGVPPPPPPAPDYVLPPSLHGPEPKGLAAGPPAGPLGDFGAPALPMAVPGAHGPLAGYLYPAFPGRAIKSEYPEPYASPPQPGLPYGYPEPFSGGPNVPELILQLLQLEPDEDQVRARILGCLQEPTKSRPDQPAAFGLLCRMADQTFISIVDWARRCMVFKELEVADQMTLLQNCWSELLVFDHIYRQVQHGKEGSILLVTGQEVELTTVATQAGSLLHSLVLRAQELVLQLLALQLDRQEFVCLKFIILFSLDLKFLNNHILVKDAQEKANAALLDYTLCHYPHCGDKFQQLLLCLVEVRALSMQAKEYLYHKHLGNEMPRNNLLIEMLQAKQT
#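 Test system: CHO-K1 cells with Gal4–hSF-1 LBD chimera plus Gal4-driven luciferase; Input: 4,000 cells/well; Compound: 10 µM only; Times: 20 h compound treatment, 37 °C; Measured by: steady-glow luciferase luminescence, read after 15 min reagent incubation; Measure: percent activation versus DMSO; Control set: DMSO and mock-transfected background; Replicates: one test per compound.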
# Jurkat tox 60K = reduces viability or proliferation of Jurkat cells. Jurkat E6.1 viability, ATP luminescence, 48 h. inhibition, % at 4 µM. 1.2% of 56,000 active;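 active = inhibition above the mean inhibition of all tested compounds plus 3 SD, cut at about 28% in these data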
# Starred values were filed as active, the others as inactive; · = not tested or not shown. In the library only some 2.8% were active in any assay of this set; here they are far more common.
SMILES,HEK293 NFkB inh,RORA act,MT1-MMP txn act,SF-1 act,Jurkat tox 60K
CN(Cc1cc(=O)[nH]c2ccccc12)C(=O)c1ccccc1,8.1,15.4,2.2*,-7.7,6.9
CC(=O)Oc1ccc(Oc2ccc(-c3noc(C)n3)cc2)cc1,-6.7,-6.6,1.5,-12.8,34.2*
COc1ccc(-c2nc3cc(NC(=O)Cc4ccc(OC)c(OC)c4)ccc3o2)cc1,7.7,18.4,1.2,6.2,72.7*
Cc1ccc2nc(NC(=O)c3ccc(Cn4cc(Cl)cn4)o3)sc2c1,-4.3,55.4*,1.1,12.7,-2.4
CC1(C)Cc2nc3sc4c(=O)[nH]cnc4c3cc2CS1,-7.0,12.4,1.7,62.9*,0.9
O=C(COc1ccccc1)Nc1ccc(-c2nnc(-c3ccco3)o2)cc1,·,48.6,1.1,65.7*,·
Cc1cc(NCCN2CCOCC2)n2ncc(-c3ccccc3)c2n1,-26.3,66.0*,1.4,90.9*,-8.8
Cc1cc2nc(-c3ccc(SCC(=O)N4CCN(C(=O)c5ccco5)CC4)nc3)[nH]c2cc1C,-10.0,45.5,1.4,31.7,·
O=Cc1cn(-c2ccccc2)nc1-c1cc2ccccc2oc1=O,·,·,1.2,·,·
CCCCOc1ccccc1NC(=O)Cn1c(-c2nonc2N)nc2ccccc21,37.9,-45.7,1,-67.3,33.3*
CCOC(=O)Nc1ccc2c(c1)N(C(=O)OC)c1ccccc1CC2,17.4,-13.7,1.1,15.4,65.9*
COc1cc(OC)cc(-c2cc3nc(C)c(CCC(=O)NC(C)CCc4ccco4)c(C)n3n2)c1 (centres undefined),14.3,-36.3,0.6,-32.4,6.7
N=c1c2c(-c3ccccc3)c(-c3ccccc3)n(Cc3ccco3)c2ncn1Cc1ccco1,12.2,39.2,1.2,8.0,47.3*
CCCCCCc1ccc(-c2ncc(N)cn2)cc1,-31.4,50.2*,0,58.6*,51.2*
Cc1cc(NCCN2CCOCC2)n2ncc(-c3ccc(Cl)cc3)c2n1,-5.5,-5.0,1.1,-5.3,-2.7
COc1cccc(-c2nnc3n2N=C(c2cc(OC)ccc2OC)CS3)c1,17.1,-6.5,1.1,2.0,·
COC(=O)c1ccc(CSc2nccn2C)cc1,10.3,3.9,1.3,12.9,8.4
Cc1cc(C)n(-c2nnc(C)n2/N=C/c2ccccc2OCc2ccccc2Cl)n1,6.4,-26.6,1.2,-13.5,2.1
COc1ccc(C2=Nn3c(nnc3-c3ccccn3)SC2)cc1OC,·,5.7,1.1,14.7,·
C=CCn1c(C)cc(C(=O)COc2nncc3ccccc23)c1C,-20.1,79.6*,1.2,38.9,·
CCC(C)c1ccc(NC(=O)C2CC2)cc1 (centres undefined),7.0,3.9,1.7,41.3,-8.6
COc1ccc2oc(C(=O)C3CC3)c(N)c2c1,-11.5,68.4*,1.5,74.0*,3.7
O=C(Nc1ccc2c(c1)OCO2)C(c1ccc(Cl)cc1)N1CCN(C(=O)c2ccco2)CC1 (centres undefined),6.9,12.0,1,24.7,4.1
COc1ccc(NC2=Nc3ccccc3CC2)cc1,-18.5,62.7*,1.2,57.6*,8.1
Cc1ccc(NC(=O)C2CCN(C(=O)NC3CCCCC3)CC2)c(C)c1,·,·,1.2,·,·
SMILES,HEK293 NFkB inh,RORA act,MT1-MMP txn act,SF-1 act,Jurkat tox 60K
Cc1nc2ccc(NC(=O)Cc3cccs3)cc2s1,-20.3,53.4*,1.4,79.6*,-3.9
Cc1ccccc1OCc1nc(-c2ccccc2)no1,-18.7,33.7,1.5,71.2*,9.0
O=C(NNC1=C(C(=O)C(F)(F)F)CCC1)c1ccccc1O,·,·,1.4,·,·
O=C(NCc1ccccc1Cl)c1cnc2n(c1=O)CCS2,17.0,6.4,1.1,-4.5,11.5
CC(=O)O[C@@H]1[C@@H](OC(C)=O)[C@H](n2ccc3cc([N+](=O)[O-])ccc32)OC[C@@H]1OC(C)=O,·,·,1.2,·,·
CCOc1ccc(N2Cc3ccccc3C2)cc1,-7.1,51.1*,1.2,62.5*,3.7
CN(C)c1nc(N2CCOCC2)nc(N(c2ccccc2)c2ccccc2)n1,18.5,-17.2,1.1,-11.3,9.1
c1ccc2cc(OCc3nc4ccccc4[nH]3)ccc2c1,·,·,1.9,·,·
COc1ccc(-n2ncc3c(NCc4ccccn4)ncnc32)cc1,-15.2,35.8,1.4,56.4*,6.6
COC(=O)[C@@]1(Cc2ccc(OC)cc2)[C@H]2c3cc(C(=O)N4CCCC4)n(CCn4cc([N+](=O)[O-])nc4C)c3C[C@H]2CN1C(=O)c1ccccc1,·,·,1.1,·,·
O=C1COc2ccc(OCc3ccc(F)cc3)cc21,-34.6,78.3*,1.3,7.9,4.2
